Screens deposited in PubChem BioAssay by The Scripps Research Institute Molecular Screening Center.
Compounds with a hit are over-represented: about 1.9% of the library has one in this group of screens.
MBD2 DNA inh = inhibitors of MBD2 binding to methylated DNA, primary screen, biochemical, TR-FRET, DNA-binding domain, human; Methyl-CpG-binding domain protein 2 (Homo sapiens), Q9UBB5; MBD2 binding to methylated oligonucleotide; actives 0.31% (n = 370,000); inhibition, % at 4.4 µM; in the data active = inhibition above about 13%
TDP2 inh = human TDP2 enzyme inhibitors, primary screen, biochemical, epi absorbance, recombinant enzyme; Tyrosyl-DNA phosphodiesterase 2 (Homo sapiens), O95551; T5PNP hydrolysis, p-nitrophenol absorbance 415 nm; inhibition, % at 12.8 µM; actives 0.34% (n = 370,000);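 active = inhibition above the mean of all tested compounds plus 3 SD, set per campaign, cut at about 25% in these data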;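 also: 0% = DMSO with enzyme and 100% = buffer with substrate but no TDP2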
Target sequence (O95551 whole entry, looked up): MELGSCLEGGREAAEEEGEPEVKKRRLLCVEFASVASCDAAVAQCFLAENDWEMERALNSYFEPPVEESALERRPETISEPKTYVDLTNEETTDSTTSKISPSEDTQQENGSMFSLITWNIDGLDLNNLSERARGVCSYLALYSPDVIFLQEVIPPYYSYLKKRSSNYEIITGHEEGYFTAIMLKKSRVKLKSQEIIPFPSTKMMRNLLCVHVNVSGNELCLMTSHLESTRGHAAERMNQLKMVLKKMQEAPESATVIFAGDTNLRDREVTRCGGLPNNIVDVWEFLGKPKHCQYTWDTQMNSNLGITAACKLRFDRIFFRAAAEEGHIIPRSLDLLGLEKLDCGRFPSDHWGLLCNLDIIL
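Material: recombinant human TDP2; quantity: TDP2 enzyme at 120 nM final; medium: Tris-HCl pH 7.5 with MgCl2; compound: single concentration, 12.8 µM nominal, with 1% DMSO; incubation: 2 h enzyme incubation at 37 °C; signal: epi absorbance; measure: percent inhibition; benchmarks: high control without enzyme, low control DMSO plus TDP2; repeats: singlicate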
UHRF1 MBD2 ctr = UHRF1 methylated DNA binding inhibitors, primary screen, counter-screen for MBD2 inhibitor project, biochemical, TR-FRET, human UHRF1, single concentration; UHRF1 binding to methylated oligo; inhibition, % at 4.4 µM; actives 0.75% (n = 370,000); in the data active = inhibition above about 21%;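 also: UHRF1 SRA domain binding a hemimethylated CpG hairpin DNA probe; 0% = median of test compound wells and 100% = reference inhibitor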
Rin1 Abl inh = inhibitors of Rin1-Abl protein binding, primary screen, biochemical, TR-FRET; inhibition, % at 7.35 µM; Tyrosine-protein kinase ABL1 (Homo sapiens) + Ras and Rab interactor 1 (Homo sapiens), …; actives 0.4% (n = 360,000); in the data active = inhibition above about 5%, passing the limit was not always enough
LEDGF integ inh = blockers of LEDGF/p75-dependent integrase strand transfer – biochemical, TR-FRET, high throughput, primary screen. HIV-1 integrase (with human LEDGF/p75). TR-FRET IN-LEDGF/p75 DNA integration, Eu/Cy5. inhibition, % at 3.7 µM. actives 0.64% (n = 370,000);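 active = inhibition above the screen-wide mean plus 3 SD, cut at about 13% in these data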;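 also: signal is the Cy5 over europium emission ratio at 671 and 618 nm; 0% = plate median of compound wells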
Active calls of the source: *; nt = no result shown.

SMILES | MBD2 DNA inh | TDP2 inh | UHRF1 MBD2 ctr | Rin1 Abl inh | LEDGF integ inh
O=C1c2ccccc2C(=O)c2cc(N3CCCCC3)ccc21 | -2 | -6 | 1 | 2 | 0
CCN(CCN(C)C)C(=O)C1CCN(S(=O)(=O)c2c(C)noc2/C=C/c2ccccc2F)CC1 | 2 | 12 | 0 | -8 | -6
CN(C)c1ccc(C(=O)NC2(N3CCC3=O)CCCC2)cc1 | 4 | -4 | 31* | 1 | -5
Cc1nn(Cc2c(F)c(F)c(F)c(F)c2F)c(C)c1NC(=O)c1ccc(COc2ccc(Cl)cc2Cl)o1 | 2 | 5 | -4 | 2 | 1
COc1ccc(N(C(C)C(=O)N/N=C/c2ccc(OC(C)C)cc2)S(C)(=O)=O)cc1 (configuration not stated) | -6 | 2 | -2 | 3 | 2
CCNC(=O)CSc1nc2ccccc2c(=O)n1-c1cc(OC)ccc1OC | 1 | 2 | 2 | 1 | 1
COCc1cc(N2CCN(C(=O)OC(C)(C)C)C[C@@H]2C)ccc1N1C[C@@H](C)O[C@@H](C)C1 | 0 | 0 | 1 | nt | 0
CCCCCc1ccc(-c2n[nH]c(=O)c3ccccc23)cc1 | 7 | -6 | 1 | nt | -4
Cc1cc(C)n(CCCNC(=O)CCNS(=O)(=O)c2ccccc2C(F)(F)F)n1 | -1 | -2 | 24* | 6 | 1
CCOC(=O)N1CCN(C(=O)C[C@H]2C[C@@]3(C(=O)OCC)CCCC4=C3N(CCC4)C2=O)CC1 | 1 | 13 | 1 | nt | -2
CCCCc1c(-c2ccccc2OC)ncn1Cc1ccc(C(C)(C)C)cc1 | -5 | 3 | 28* | nt | 3
O=C(Cc1n[nH]c(=O)c2ccccc12)Nc1ccc(-c2nnc3n2CCCCC3)cc1 | -1 | -2 | -2 | 6 | 2
COc1ccc(N2CCN(CC(=O)Nc3ccc(C)cc3Br)CC2)cc1 | -6 | -7 | -2 | -3 | -7
Cn1cnnc1SCC(=O)Nc1sc2c(c1C(N)=O)CCC2 | 10 | 6 | 25* | -1 | 6
O=C(Nc1nc(-c2ccccn2)cs1)C1CC1 | -5 | 2 | 1 | -1 | -2
Cc1ccccc1N(CC(=O)N1CCN(c2ccccc2)CC1)S(C)(=O)=O | 0 | -5 | 2 | 1 | 0
Cc1cc(OCCN2CCOCC2)ccc1Cl | 4 | 8 | 22* | 0 | 0
O=C(NNC(=O)c1cc(Br)ccc1O)c1csc(N2CCOCC2)n1 | nt | nt | nt | 10* | nt
O=c1ccc2cc3c([nH]c4ccc(Br)cc43)oc-2c1O | 1 | 3 | 19 | 37* | 66*
Cc1ccn2c(Cc3ccccc3)c(-c3ccccc3)nc2c1 | 8 | -1 | 21* | -1 | 2
O=C(c1cccc(C(F)(F)F)c1)c1c[nH]c(C(=O)NCC2CCCO2)c1 (configuration not stated) | 2 | 4 | 24* | -3 | 1
Cc1cccc(C(=O)Nc2cccc(Br)c2)c1[N+](=O)[O-] | -4 | -12 | -3 | 1 | 3
Brc1ccc(-c2nc3ccc(Br)cn3c2Cc2ccccc2)cc1 | 8 | 5 | 21* | -23 | -1
Cc1ccccc1C(=O)Nc1ccc(-c2nc3ccc(C(=O)c4ccccc4)cc3[nH]2)cc1 | -1 | 12 | 0 | 8.5* | -2
O=C(CCc1ccc(O)c(O)c1)N/N=C/c1ccc2c(c1)OCO2 | 9 | 12 | 21* | -1 | 33*
C=CCn1c(SCC(=O)O)nc2sc(CC)cc2c1=O | -5 | 4 | 0 | 3 | 3
C#CCOCCOCCOCCNc1nc(N2CCN(C(=O)CCCCCCCCCCNC(=O)Cn3cc(C[C@@H](C)O)nn3)CC2)nc(N2CCN(C(=O)CCCCCCCCCCNC(=O)[C@H](CCCN=C(N)N)n3cc(C[C@@H](C)CC)nn3)CC2)n1 | nt | nt | nt | 13* | nt
C=CCCC1CN(Cc2ccc(OC)cc2)S(=O)(=O)c2c(Oc3ccc(C(C)C)cc3)cccc2O1 (configuration not stated) | 8 | 1 | 2 | nt | 0
Cc1cccc(NC(=O)Nc2nc3ncccn3c2-c2ccc(F)cc2)c1 | -6 | 5 | 0 | nt | 0
